Assay results collected from several papers.
Lines come from different studies, so protocols differ.

Compound	species	medium	route	dose	notes	measurement	result
CCC[C@@](N)(CO)CCc1ccc(OCCCCCC(C)C)cc1	mouse	plasma	intraperitoneal	10 mg/kg	–	AUC(0-t)	1.06 µM·h
CN[C@H](CC(C)C)C(=O)N[C@H]1C(=O)N[C@@H](CC(N)=O)C(=O)N[C@H]2C(=O)NC3C(=O)N[C@H](C(=O)N[C@H](C(=O)NCCC[N+](C)(C)C)c4cc(O)cc(O)c4-c4cc3ccc4O)[C@H](O)c3ccc(c(Cl)c3)Oc3cc2cc(c3OC2OC(CO)C(O)[C@H](O)[C@@H]2O[C@H]2CC(C)(NCc3ccc(-c4ccc(Cl)cc4)cc3)[C@H](O)[C@H](C)O2)Oc2ccc(cc2Cl)[C@H]1O (some centres unmarked)	mouse	plasma	intravenous	10 mg/kg	–	AUC	81100 ng·h/mL
CCN(CC)CCCC[C@H](NC(=O)[C@H](CC(C)C)NC(=O)[C@H](C)NC(=O)[C@H](Cc1ccccc1)NC(=O)c1ccc(C(C)(C)C)cc1)C(=O)N[C@@H](CO)C(=O)OC	male Swiss mouse	blood	intravenous	3 mg/kg	–	AUC(0-t)	1890 ng·h/mL
NCC(=O)Nc1ccc(-n2nc(C(F)(F)F)cc2-c2ccc3c(ccc4ccccc43)c2)cc1	mouse	plasma	oral	80 mg/kg	single dose	AUC(0-t)	41400 ng·h/mL
C[C@]12CC[C@H](O)CC1=CC[C@@H]1[C@@H]2CC[C@]2(C)C(n3cnc4ccccc43)=CC[C@@H]12.Cl	mouse	plasma	intravenous	1 mg/kg	–	AUC(0-t)	44.3 ng·h/mL
Cc1cc(C)nc(Nc2ncc(C(=O)NCCc3c(C)[nH]c4ccccc34)cn2)c1	C57BL/6 mouse	plasma	intraperitoneal	4.4 mg/kg	–	AUC(0-inf)	155 ng·h/mL
C[C@]12CC[C@H](n3ccnc3)CC1=CC[C@@H]1[C@@H]2CC[C@]2(C)C(n3cnc4ccccc43)=CC[C@@H]12.Cl	male CD-1 mouse	plasma	oral	10 mg/kg	–	AUC(0-t)	22600 ng·h/mL
CN1CCCCC1Cn1cc(C(=O)c2cc([N+](=O)[O-])ccc2I)c2ccccc21 (racemic)	mouse	plasma	oral	25 mg/kg	–	AUC	1230 ng·h/mL
